Tests used:
[1] = molecular target: Tyrosine-protein kinase Lck (Homo sapiens) (UniProt P06239); assay: Equilibrium constant for competitive binding to p56 lck SH2 domain by SPR after 5th run
Method in brief: (§1)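 Injected at 5 μL/min over streptavidin chip bearing biotinylated EPQpYEEIPIA (500 nM loading); 10 mM HCl regeneration. Plateau RU vs peptide fitted by nonlinear regression (eq 15) for KS, KC fixed from direct binding.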

[2] = molecular target: Tyrosine-protein kinase Lck (Homo sapiens) (UniProt P06239); assay: Equilibrium constant for competitive binding to p56 lck SH2 domain by SPR after 4th run; method in brief: as §1
[3] = molecular target: Tyrosine-protein kinase Lck (Homo sapiens) (UniProt P06239); assay: Equilibrium constant for competitive binding to p56 lck SH2 domain by SPR after 3rd run; method in brief: as §1
[4] = molecular target: Tyrosine-protein kinase Lck (Homo sapiens) (UniProt P06239); assay: Equilibrium constant for competitive binding to p56 lck SH2 domain by SPR after 1st run; method in brief: as §1
[5] = molecular target: Tyrosine-protein kinase Lck (Homo sapiens) (UniProt P06239); assay: Equilibrium constant for competitive binding to p56 lck SH2 domain by SPR after 2nd run; method in brief: as §1

Tyrosine-protein kinase Lck (Homo sapiens), sequence (P06239 2-509 limits assumed): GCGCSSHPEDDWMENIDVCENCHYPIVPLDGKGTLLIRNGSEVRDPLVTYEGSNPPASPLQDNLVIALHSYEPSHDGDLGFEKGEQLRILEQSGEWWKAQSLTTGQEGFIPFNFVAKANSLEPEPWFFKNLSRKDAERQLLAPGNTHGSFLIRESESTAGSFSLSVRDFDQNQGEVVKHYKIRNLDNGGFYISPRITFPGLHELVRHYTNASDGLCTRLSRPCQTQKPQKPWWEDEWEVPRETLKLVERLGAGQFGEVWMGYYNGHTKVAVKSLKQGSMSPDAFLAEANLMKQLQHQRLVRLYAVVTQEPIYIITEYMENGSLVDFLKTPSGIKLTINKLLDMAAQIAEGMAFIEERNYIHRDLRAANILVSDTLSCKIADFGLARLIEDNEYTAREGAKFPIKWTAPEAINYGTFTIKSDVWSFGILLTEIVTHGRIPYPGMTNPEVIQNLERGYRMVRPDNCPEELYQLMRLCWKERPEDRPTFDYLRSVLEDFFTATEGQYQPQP

| Ks [1] | Ks [2] | Ks [3] | Ks [4] | Ks [5] | Structure (SMILES) |
| --- | --- | --- | --- | --- | --- |
| 2.16 µM | 938 nM | 908 nM | 833 nM | 916 nM | NC(=O)CC[C@H](NC(=O)CNC(=O)[C@@H](N)CCC(=O)O)C(=O)N[C@@H](Cc1ccc(OP(=O)(O)O)cc1)C(=O)N[C@@H](CCC(=O)O)C(=O)N[C@@H](CCC(=O)O)C(=O)NCC(=O)N1CCC[C@@H]1C(=O)O |
| 2.85 µM | 1250 nM | 1220 nM | 1320 nM | 982 nM | CC[C@H](C)[C@H](NC(=O)[C@H](CCC(=O)O)NC(=O)CNC(=O)[C@H](Cc1ccc(OP(=O)(O)O)cc1)NC(=O)CNC(=O)[C@H](CCC(N)=O)NC(=O)[C@@H](N)CCC(=O)O)C(=O)N1CCC[C@@H]1C(=O)O |
| 0.536 µM | 261 nM | 242 nM | 171 nM | 167 nM | CC[C@H](C)[C@H](NC(=O)CNC(=O)[C@H](CCC(=O)O)NC(=O)[C@H](Cc1ccc(OP(=O)(O)O)cc1)NC(=O)[C@H](CCC(N)=O)NC(=O)CNC(=O)[C@@H](N)CCC(=O)O)C(=O)N1CCC[C@@H]1C(=O)O |
| – | 27.8 nM | 26.9 nM | 14.4 nM | 22.8 nM | CC[C@H](C)[C@H](NC(=O)[C@H](CCC(=O)O)NC(=O)[C@H](CCC(=O)O)NC(=O)[C@H](Cc1ccc(OP(=O)(O)O)cc1)NC(=O)[C@H](CCC(N)=O)NC(=O)CNC(=O)[C@@H](N)CCC(=O)O)C(=O)N1CCC[C@@H]1C(=O)O |

Source: ChEMBL document CHEMBL1128297, “Determination of receptor-ligand kinetic and equilibrium binding constants using surface plasmon resonance: application to the lck SH2 domain and phosphotyrosyl peptides” (J Med Chem, 1995)
